Most compounds without a hit are left out; they make up all but 1.8% or so of the library.
HKDC1 inhibitor: inhibitors of human hexokinase HKDC1; 340,000 tested, 0.16% active; Q2TB90; inhibition, % at 20 µM; recombinant HKDC1, G6PDH/diaphorase resazurin coupled fluorescence; AID 493160;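 active = inhibition above about 35% when tested at 20 µM, limit read from the data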
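Assay system: in-house recombinant HK5 (HKDC1) enzyme. Input: HKDC1 at 5 µg/mL. Medium: Tris pH 8.0 buffer with MgCl2, Tween-20, BSA, BME. Dosing: single 20 µM dose. Schedule: 90 min reaction incubation at room temperature, dark. Signal: resazurin-to-resorufin fluorescence via G6PDH and diaphorase coupling, 525/613 nm. Controls: DMSO-enzyme wells negative, buffer-substituted wells positive.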
LMPTP block: blocks human LMPTP phosphatase | recombinant LMPTP-A, OMFP fluorogenic substrate, fluorescence intensity | 360,000 tested, 0.22% active | P24666 | inhibition, % at 20 µM;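 active = compounds that cut the enzyme signal by at least half of the control window in the single-dose screen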
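Material: LMPTP-A; amount: 0.625 nM enzyme; doses: single 20 µM dose; times: reaction 50 min, room temperature, dark; technique: fluorescence intensity of OMFP turnover product; benchmarks: no-enzyme and uninhibited controls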
SUMO1 PPI mod: modulators of human SUMO1-mediated protein-protein interactions. P63165. SUMO1 binding to a labelled peptide, TR-FRET, 1 h. 360,000 tested, 0.33% active. inhibition, % at 20 µM; in the data active = inhibition above about 37%
STEP inh: blocks human striatal-enriched tyrosine phosphatase; P54829; recombinant STEP, OMFP fluorogenic substrate, fluorescence; inhibition, % at 20 µM; 360,000 tested, 0.25% active; AID 588621;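 active = inhibition at 20 µM, scaled per plate between control wells, above about 37%, limit read from the data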
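Assay system: isolated STEP enzyme. Buffer or medium: pH 6.0 Bis-Tris with DTT and Tween 20. Also added: fluorogenic phosphatase substrate OMFP at 25 µM final. Dosing: 20 µM, 1% DMSO. Timing: 20 min reaction, room temperature, in the dark. Measured by: fluorescence intensity, excitation 480 nm, emission 540 nm. Evaluation: normalized % inhibition.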
Scp-1 inhibitor: blocks human Scp-1 phosphatase activity; inhibition, % at 20 µM; 340,000 tested, 0.88% active; Recombinant Scp1, phosphopeptide, malachite green phosphate absorbance; AID 493091; Q9GZU7;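 active = inhibition above about 50% at 20 µM, limit read from the data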
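Test system: SCP-1 catalytic domain; Buffer or medium: Acidic Tris acetate buffer with magnesium and detergent; Also added: Phosphorylated 17-residue peptide substrate; Compound: single 20 µM dose, 1% DMSO; Schedule: enzyme reaction 45 min at room temperature, colour 5 min, stabilisation 30 min; Signal: Phosphate-binding colour reagent, absorbance read at 630 nm.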
DNMT1 block: DNMT1 (human) enzyme inhibition. DNMT1 molecular beacon, Hinp1I cleavage, fluorescence. inhibition (reported as % activation of signal), % at 10 µM. 360,000 tested, 0.83% active. AID 588458; in the data active = inhibition above about 50%
Target sequence (P26358 504-1616 limits assumed): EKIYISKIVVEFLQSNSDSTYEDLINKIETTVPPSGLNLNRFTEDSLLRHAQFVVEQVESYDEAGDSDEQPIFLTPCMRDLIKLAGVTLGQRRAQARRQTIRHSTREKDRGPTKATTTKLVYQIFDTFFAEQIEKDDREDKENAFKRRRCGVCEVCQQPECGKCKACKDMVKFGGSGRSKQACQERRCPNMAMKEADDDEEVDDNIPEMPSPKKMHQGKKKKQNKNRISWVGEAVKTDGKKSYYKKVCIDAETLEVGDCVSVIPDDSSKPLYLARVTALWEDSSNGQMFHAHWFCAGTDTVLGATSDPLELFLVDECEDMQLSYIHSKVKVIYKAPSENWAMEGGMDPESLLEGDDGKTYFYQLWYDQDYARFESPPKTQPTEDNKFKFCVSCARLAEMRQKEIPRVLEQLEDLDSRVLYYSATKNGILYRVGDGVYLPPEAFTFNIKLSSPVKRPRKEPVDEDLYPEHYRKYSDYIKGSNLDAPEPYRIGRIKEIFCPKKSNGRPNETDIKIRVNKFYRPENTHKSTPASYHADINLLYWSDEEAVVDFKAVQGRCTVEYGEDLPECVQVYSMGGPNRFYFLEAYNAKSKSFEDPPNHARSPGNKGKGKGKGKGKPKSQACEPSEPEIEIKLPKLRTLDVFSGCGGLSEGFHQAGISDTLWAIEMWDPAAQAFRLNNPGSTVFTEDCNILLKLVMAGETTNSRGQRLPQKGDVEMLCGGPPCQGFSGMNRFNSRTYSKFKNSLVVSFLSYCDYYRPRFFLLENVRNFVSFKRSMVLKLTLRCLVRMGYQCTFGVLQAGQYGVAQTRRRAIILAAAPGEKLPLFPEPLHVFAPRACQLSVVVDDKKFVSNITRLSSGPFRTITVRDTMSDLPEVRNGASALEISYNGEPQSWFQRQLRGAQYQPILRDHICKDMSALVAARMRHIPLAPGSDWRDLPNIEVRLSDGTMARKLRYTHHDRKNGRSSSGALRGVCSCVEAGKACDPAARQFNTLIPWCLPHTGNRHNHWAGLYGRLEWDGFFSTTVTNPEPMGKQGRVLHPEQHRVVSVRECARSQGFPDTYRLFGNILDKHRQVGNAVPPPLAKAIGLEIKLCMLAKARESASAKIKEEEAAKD
A number is an active result; – = inactive; · = not tested or not shown.

SMILES	HKDC1 inhibitor	LMPTP block	SUMO1 PPI mod	STEP inh	Scp-1 inhibitor	DNMT1 block
O=Cc1ccnc(-c2ccc(OC(=O)c3ccco3)cc2)n1	–	–	56	–	–	–
COc1ccc(Cl)cc1-c1cc(C(=O)NCc2ccc(C(F)(F)F)cc2)[nH]n1	·	–	–	–	·	–
COc1cc(C(=O)NCC(=O)N2CCN(S(=O)(=O)c3cc(C)ccc3C)CC2)cc(OC)c1OC	–	–	–	–	–	–
O=C1c2ccccc2C(=O)C12OC2c1cccc2ccccc12 (centres undefined)	–	–	39	–	–	58
Cc1cc(N=NC(=O)c2ccccc2)ccc1O	–	–	–	–	–	58
COc1ccccc1C(=O)N1CCN(C(=O)[C@H]2O[C@@H](n3ccc(N)nc3=O)[C@H](O)[C@@H]2O)CC1	·	–	–	–	·	–
CCc1nc2c(OCC3CCCCC3)cccn2c1N(C)C(=O)c1ccccc1F	·	–	–	–	·	–
CCOC(=O)NC(NC(=O)OCC)C(=O)c1ccc(F)cc1	–	–	–	–	102	–
CN(C)CCn1nnnc1SCC1=C(C(=O)O)N2C(=O)[C@@H](NC(=O)Cc3csc(N)n3)[C@H]2SC1	–	–	–	–	–	–
CN(C)S(=O)(=O)c1cccc(-n2sc3ccccc3c2=O)c1	–	–	–	–	99	–
COc1ccc(/C=N/NC(=O)c2cc3c(ccc4ccccc43)o2)cc1OC	–	–	–	–	–	–
COc1ccc(-c2cc(CNc3nc(NCc4ccccc4OC)nc4ccsc34)on2)cc1	·	–	–	–	·	–
Nc1c(C(=O)NCc2ccccc2)c2nc3ccccc3nc2n1CCCN1CCOCC1	–	–	43	–	–	–
O=C1NC[C@@H](Cc2ccc(O)cc2)N(CCc2cc(C(F)(F)F)cc(C(F)(F)F)c2)C1=O	·	–	67	·	·	·
CC(C)NC(=O)CC1OC(=O)c2ccccc21 (centres undefined)	–	–	–	–	–	–
O=C(O)c1cccc2c1C(=O)c1ccc(-c3ccc(F)cc3F)cc1S2(=O)=O	–	–	–	–	–	–
C[C@H](c1ccccc1)N1C[C@@H](COCc2ccccc2)Oc2cc(N3CCC[C@H]3CO)ccc2S1(=O)=O	·	–	–	·	·	·
O=C1C(C=NCc2ccncc2)=C(O)c2ccccc21	–	–	–	–	–	–
O=C1NC(c2cccc3ccccc23)Nc2ccccc21 (centres undefined)	–	–	–	–	–	–
O=C(O)c1cccc(-n2c(/C=C/c3ccccc3)nc3ccccc3c2=O)c1	–	–	–	–	–	–
COC(=O)[C@]1(Cc2ccccc2)N[C@H](c2ccc(-c3cccc(Cl)c3)c(OC)c2)[C@@H]2C(=O)N(C)C(=O)[C@@H]21	–	–	–	–	–	–
Cc1ccccc1Nc1cc2ccccc2c(=O)[nH]1	–	–	–	–	–	84
C[C@@H](CN1C(=O)C(=O)NC[C@@H]1Cc1ccc(O)cc1)NC(=O)Cc1ccccc1	–	–	42	–	–	–
CCc1nc2ccc(C(=O)NCCOc3ccc(OC)cc3)cn2c1N(C)C(=O)Cc1ccccc1	·	–	–	–	·	–
O=C(Nc1cccc(OC(F)(F)F)c1)c1cccc2c(-c3cccnc3)coc12	·	–	–	–	·	–
Cc1ccc(NC(=O)c2ccc(=O)[nH]c2)cc1S(=O)(=O)N1CCCCCC1	–	–	–	–	–	–
COc1ccc(NC(=O)CNS(=O)(=O)c2ccc(Cl)cc2)cc1	–	–	–	–	–	–
COc1ccc(/C=C/C(=O)N2CCN(S(=O)(=O)c3ccccc3Br)CC2)cc1OC	–	–	–	–	–	–
O=c1c2ccccc2sn1-c1nccs1	–	–	–	–	96	–
O=C(NCc1ccco1)c1cccc2c1C(=O)c1ccc(/C=C/c3ccccc3)cc1S2(=O)=O	–	–	–	–	75	–
